ROMK mod: human ROMK K+ channel modulation, primary screen | B-score at 10 µM | 130,000 compounds, 2% hits | Tet-inducible ROMK, thallium flux fluorescence; actives lie on both sides | P48048;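 active = signal ratio slope over the read window, or its plate-corrected B-score, at least 3 SD from the plate mean, either direction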;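 also: B-score of the F/F0 ratio slope over 7 to 12 s after thallium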
Target sequence (P48048 whole entry, looked up): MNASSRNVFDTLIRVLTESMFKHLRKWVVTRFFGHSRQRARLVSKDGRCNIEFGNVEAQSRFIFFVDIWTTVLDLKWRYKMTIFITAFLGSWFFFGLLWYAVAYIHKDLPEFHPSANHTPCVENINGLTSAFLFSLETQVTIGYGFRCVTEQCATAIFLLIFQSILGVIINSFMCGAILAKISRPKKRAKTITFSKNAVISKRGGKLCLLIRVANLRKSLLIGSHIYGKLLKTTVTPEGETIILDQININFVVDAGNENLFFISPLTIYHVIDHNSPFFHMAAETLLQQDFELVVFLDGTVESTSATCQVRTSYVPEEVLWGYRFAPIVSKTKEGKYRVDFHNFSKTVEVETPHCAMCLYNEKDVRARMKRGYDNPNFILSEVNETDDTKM
Calb biofilm kill: mixtures killing C. albicans biofilm | C. albicans biofilm persisters + clotrimazole, fluorescence viability; primary screen in compound mixtures of four per well | inhibition, % at 7.6 µM | 120,000 compounds, 0.02% hits;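 active = inhibition above 30.3% in the primary screen of four-compound pools, then above 30% when the compound was retested; inconclusive = passed the primary limit but could not be retested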;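 also: compounds exposed to preformed 24 h biofilms for 48 h; 0% = untreated biofilm control and 100% = clotrimazole plus chlorhexidine kill blank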
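Assay system: C. albicans biofilms / Medium: RPMI/MOPS medium, pH 7.0 / Schedule: biofilm formation 24 h, compound exposure 48 h, 37 °C / Measured by: Alamar Blue fluorescence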
Pf gamet viab: inhibitors of late stage P. falciparum gametocyte viability; AID 743093; P. falciparum stage V gametocytes, ATP luminescence, 24 h; inhibition, % at 10.9 µM; 150,000 compounds, 0.065% hits;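 active = inhibition above the mean plus 3 SD of compounds within the control limits, set per campaign, cut at about 38% in these data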;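 also: 0% = DMSO wells and 100% = medium only without gametocytes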
ROMK hit retest: human ROMK channel modulation, retest confirmation | shares compounds with ROMK mod | ROMK thallium flux, fluorescence ratio; stronger effect = lower value | normalized thallium flux (F/F0 slope) at 10 µM | 3,000 compounds, 54% hits;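 active = Flux at 10 µM at least 3 SD below or above vehicle control mean in one or both replicates; inconclusive = no clear call, values can overlap the other calls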
An asterisk follows results filed as active; ? = inconclusive; · = not tested or not shown. This is one part of a sample in which hits are shown more often than they occur.

SMILES | ROMK mod | Calb biofilm kill | Pf gamet viab | ROMK hit retest
N#CC1=C(N)C(C#N)(C#N)[C@H](c2c(F)cccc2F)[C@H]2CC3(CC=C12)OCCO3 | -3.6* | · | · | 0.0535*
CC(CCc1ccccc1)NC(=O)C(=O)N1CCOCC1 (centres undefined) | 0.227 | 20.1 | -13.6 | ·
COCCNC(=O)CSc1cc(=O)n(C)c2cc(Cl)ccc12 | -9.77* | 2.2 | 9.7 | 0.0844
Cc1cccc2c3nc4ccccc4nc3n(CCCN3C(=O)c4ccccc4C3=O)c12 | · | 17.3 | -13.5 | 0.0651*
CCCNC(=O)C(Cc1ccc(I)cc1)NC(=O)c1ccc(C#N)cc1 (centres undefined) | · | · | 10.7 | ·
O=C(O)C1CC=CCC1C(=O)NCc1ccc(Cl)c(Cl)c1 (centres undefined) | · | · | -4.1 | ·
CC(C)NC(=O)/C(C#N)=C/c1cccc(NC(=O)c2ccccc2Cl)c1 | · | 4.6 | 0.2 | ·
Cc1ccc(S(=O)(=O)Nc2nc3ccccc3s2)cc1 | -0.0187 | · | · | ·
CC(C)CCC1(CCNC(C)c2cccs2)CCOC(C)(C)C1 (centres undefined) | · | 8.4 | 15.9 | ·
CCCCOC(=O)Cn1c(=N)n(CCC)c2ccccc21 | · | · | -3.9 | ·
COc1cc2[nH]c(=O)n(CCCCCC(=O)N3CCN(c4ccccc4)CC3)c(=O)c2cc1OC | 0.024 | · | -7.9 | ·
COc1ccc(NS(=O)(=O)c2ccc(O)c(NC(=O)c3cc4c(C)nn(-c5ccc(F)cc5)c4s3)c2)cc1 | 0.238 | 19.0 | · | ·
Cc1nc(C)c2c(=O)cc(-c3ccccc3)[nH]c2n1 | 1.22* | · | · | 0.0915
CC(C)CC1Nc2ncnc(N3CCOCC3)c2N(Cc2ccc(Br)cc2)C1=O (centres undefined) | · | · | -2.6 | ·
CC(C)(C)c1cnnn1-c1ccc(C(=O)CCl)cc1 | · | · | · | 0.0537*
COc1ccc(CNC(=O)C(=O)NCC2OCCN2S(=O)(=O)c2cccs2)cc1 (centres undefined) | -0.9 | 18.4 | · | ·
CC[N+]1(CC)CC2=Cc3c(ccc4ccccc34)C(C)C2C1 (centres undefined) | · | 9.3 | 3.4 | ·
O=C1Nc2ccccc2C(O)(C(=O)N2CCCCC2)N1c1ccccc1 (centres undefined) | · | · | 7.0 | ·
CCOc1ccc(N2C(=O)CC(N3CCN(C4CCc5ccccc5C4)CC3)C2=O)cc1 (centres undefined) | -2.13* | · | · | 0.0643*
Cc1nc(-c2ccccc2)nc2[nH]c(-c3ccccc3)cc(=O)c12 | 0.938 | · | · | ·
O=C(O)c1ccccc1CSc1ncccc1C(=O)O | -0.267 | 9.5 | · | ·
CCCCCc1cc(=O)[nH]c(=S)[nH]1 | · | 17.1 | · | ·
COc1ccc(C(=O)Cn2nnc(-c3ccccc3NC(=O)C3CCCCC3)n2)cc1 | -0.834 | · | · | ·
Cc1cc(C(=O)CSc2nnc(-c3cccs3)n2Cc2ccccc2)c(C)n1C | -1.01 | · | 11.0 | ·
Cc1c(Cl)cccc1NC(=O)CSc1nnc(C)n1-c1ccccc1 | 0.0495 | · | · | ·
SMILES | ROMK mod | Calb biofilm kill | Pf gamet viab | ROMK hit retest
COc1ccc(Sc2nc(-c3ccccn3)ncc2OC)cc1 | -0.0828 | 22.4 | · | ·
CCOC(=O)c1c(C)n(-c2ccc(C)cc2)c2ccc(OCC(O)CNCC3CCCO3)cc12 (centres undefined) | 0.188 | 20.7 | · | ·
Cc1ccc(NC(=O)CSCC(=O)NCCc2ccccn2)c(C)c1 | -0.799 | 8.6 | 7.6 | ·
Clc1ccc2nc3ccccn3c2c1 | 3.6* | · | · | 0.0921
S=c1[nH]nc(-c2cc(-c3ccccc3)n[nH]2)n1/N=C/c1cccc(Cl)c1 | · | 19.3 | -11.4 | ·
O=C1C2CCCCN2C(=O)N1CCCCN1CCN(c2cccc(C(F)(F)F)c2)CC1 (centres undefined) | · | · | 4.8 | ·
COc1ccccc1Oc1ccc2c(c1)C(=O)N(CC1CCCO1)C2=O (centres undefined) | · | 14.9 | -5.5 | ·
COc1cnc(-c2ccccn2)nc1Sc1ccccc1 | -2.96 | 31.1 | 12.4 | ?
CCCn1c(=S)[nH]c2ccccc2c1=O | 1.7 | 24.1 | -10.8 | ·
Cc1ccc(-c2cc(C(=O)Nc3ccc(S(=O)(=O)Nc4cc(C)on4)cc3)c3ccccc3n2)c(C)c1 | 1.92 | · | -11.1 | ·
O=C(CCn1c2c(c3ccccc31)CCCC2)NNC(=O)c1ccc([N+](=O)[O-])cc1 | · | 8.6 | -1.9 | 0.0476*
O=C(O)c1ccccc1-c1nc2cc(Cl)ccc2c(=O)n1O | -3.21* | -1.2 | -12.4 | 0.0682*
COc1ccc(Cn2nnnc2C(c2ccccc2)N2CCN(C3CCCC3)CC2)cc1 (centres undefined) | · | · | -12.0 | ·
COc1ccc(/C=N/NC(=O)c2cc(C(C)(C)C)[nH]n2)cc1COc1ccc(F)cc1F | -11.2* | 7.1 | -23.3 | 0.0826
COc1cc(/C=N/NC(=O)c2cccnc2)ccc1OCC(=O)Nc1ccc(C)cc1 | · | 12.5 | · | ·
CC(C)C(c1nnnn1Cc1ccccc1)N1CCN(Cc2ccc3c(c2)OCO3)CC1 (centres undefined) | · | · | -13.6 | 0.0556*
Cc1nc(N)ncc1Sc1ccccc1 | · | 16.2 | -11.1 | ·
COC(=O)c1ccc(CNC(=O)COC(=O)C2CCC(C(C)(C)C)CC2)cc1 (centres undefined) | 0.138 | 11.2 | 17.3 | ·
COc1ccccc1OCCn1c(C(C)O)nc2ccccc21 (centres undefined) | -4.94* | · | · | 0.0657*
COc1ccc(C2CC(c3ccc(F)cc3)n3nc(NC(=O)c4ccco4)nc3N2)cc1 (centres undefined) | · | 22.2 | 2.2 | ·
CCCc1cc(C(=O)Nc2ccccc2SC)no1 | · | · | · | ?
CCN(CC)S(=O)(=O)c1cc(NC(=O)C(C)N2CCN(Cc3ccc4c(c3)OCO4)CC2)ccc1C (centres undefined) | -0.792 | 17.0 | 20.2 | ·
CCC(c1nnnn1Cc1ccc(F)cc1)N1CCN(C2CCCCC2)CC1 (centres undefined) | -3.03* | · | 24.5 | ?
COc1ccc(OC)c(C2=NOC(C(=O)Nc3cc(C)on3)C2)c1 (centres undefined) | · | 13.1 | 32.6 | ·
O=S(=O)(Nc1nc2ccccc2nc1Nc1ccc(N2CCOCC2)cc1)c1cc(Cl)ccc1Cl | · | 13.3 | -36.7 | 0.0571*
SMILES | ROMK mod | Calb biofilm kill | Pf gamet viab | ROMK hit retest
Cc1cc(C)cc(NC(=O)c2cccc(C(=O)Nc3cc(C)cc(C)c3)n2)c1 | · | · | 21.8 | ·
CCOc1ccc(N2C(=O)CC(Sc3nc(C)cc(C)n3)C2=O)cc1 (centres undefined) | 0.0668 | · | 3.6 | ·
CCCNC(=O)C(Cc1cccc(C#N)c1)NC(=O)c1ccc(C#N)cc1 (centres undefined) | · | · | 14.1 | ·
CC(C)(C)NC(=O)CCc1ncc(C(F)(F)F)cc1Cl | · | 20.5 | -5.8 | ·
Cc1c(Cl)cccc1NC(=O)CSC(N)=O | -2.64* | 15.8 | · | 0.0751
CCOC(=O)[C@H]1[C@H]2COc3ccc(Cl)cc3[C@@H]2N2C(=O)CNC(=O)[C@@]12C | · | · | 11.4 | ·
CCOc1ccccc1NC(=O)c1cc(C(=O)Nc2ccccc2OCC)cc(N2C(=O)CCC2=O)c1 | 0.236 | 21.9 | 11.8 | ·
Cc1ccc(CNC(=O)CSc2nc3c(sc4ccccc43)c(=O)n2CCCN2CCCC2)cc1 | -2.25 | 8.6 | 2.1 | ·
O=C(/C(=C\c1ccccc1)c1nc2ccccc2[nH]1)c1ccc(Cl)cc1 | · | 18.6 | 0.5 | ·
O=C(c1cc2c(s1)CCCC2)N1CCN(C(=O)C2CCCO2)CC1 (centres undefined) | 0.549 | · | -0.6 | ·
N#CC1=C(N)NC(SCC(=O)c2ccc(Cl)cc2)=C(C#N)C12CCCC2 | -2.34* | · | · | 0.0662*

Compound activity deposited in PubChem by several laboratories.
